# Screens (PubChem)
# RAD54 branch: inhibitors of human RAD54 branch migration; Q92698; RAD54 Holliday junction branch migration, FAM/BHQ fluorescence; inhibition, % at 10.4 µM; actives 0.14% (n = 360,000);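 active means mean normalized replicate activity at least 40 and at least half of replicates scoring 40 or more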;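 further: inhibitors cause a drop in the FAM fluorescence signal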
# FN deposition inh: fibronectin deposition inhibition; actives 0.086% (n = 350,000); AH1F fibroblasts, Alexa488-fibronectin deposition fluorescence, overnight; inhibition, % at 12.6 µM;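 active means mean inhibition across replicates of 30% or more, regardless of how many single replicates reach that level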
#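 Schedule: 1 h cell adhesion before compound, then overnight fibronectin incubation; test system: AH1F fibroblast monolayer depositing Alexa488-labelled fibronectin into matrix; quantity: 10000 AH1F cells per well; probe or stimulus: fluorescent fibronectin at 24 nM final; signal: fluorescence, ex 485 nm, em 525 nm; evaluation: percent inhibition as loss of matrix-bound fibronectin fluorescence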
# CaV13 FRET inh: Primary screen for inhibitors of IQ motif and Ca2+-dependent inactivation inhibitor domain binding in CACNA1D, Förster resonance energy transfer in living cells, …. HEK cells, CFP/YFP FRET ICDI-IQ, plate reader, 10 min; percent FRET-ratio fall versus neutral wells. inhibition, % at 12.3 µM. actives 0.098% (n = 340,000). AID 743397;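 active means mean replicate inhibition of at least 30% and at least 1% of replicates passing that level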
# N-glyco inh: N-linked glycosylation inhibition. D54 ERlucT glycosylation luciferase reporter, 24 h; percent of 100 nM tunicamycin response. reporter increase, % at 12.5 µM. actives 0.23% (n = 360,000). AID 588692;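 active means mean luciferase reporter signal, scaled so untreated is 0 and the glycosylation-blocking control 100, at or above a set limit in every replicate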;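 further: luciferase carries N-glycosylation sites so blocking glycosylation raises the light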
# RAD52 inh: RAD52 (human) annealing inhibition; actives 0.46% (n = 360,000); recombinant RAD52 DNA annealing, FRET fluorescence; P43351; inhibition, % at 18.7 µM; AID 651710;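 active means every replicate showing at least 50% inhibition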
# Target sequence (P43351 whole entry, looked up): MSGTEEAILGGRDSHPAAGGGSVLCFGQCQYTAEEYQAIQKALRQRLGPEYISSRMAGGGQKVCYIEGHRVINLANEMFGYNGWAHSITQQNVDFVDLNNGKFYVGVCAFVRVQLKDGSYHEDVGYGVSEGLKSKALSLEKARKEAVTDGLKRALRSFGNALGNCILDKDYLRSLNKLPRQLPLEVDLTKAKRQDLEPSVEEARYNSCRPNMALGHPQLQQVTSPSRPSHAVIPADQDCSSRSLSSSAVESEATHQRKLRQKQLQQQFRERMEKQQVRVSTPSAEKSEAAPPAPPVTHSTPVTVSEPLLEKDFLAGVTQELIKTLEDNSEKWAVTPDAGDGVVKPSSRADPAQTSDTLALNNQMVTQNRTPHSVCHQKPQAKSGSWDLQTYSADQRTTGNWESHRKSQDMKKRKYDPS
# Hits are given with their value; – = inactive; · = not tested or not shown. In the library only some 0.7% were active in any assay of this set; here they are far more common.
SMILES,RAD54 branch,FN deposition inh,CaV13 FRET inh,N-glyco inh,RAD52 inh
O=C1C=CC2(C=C1)O[C@H](Cc1ccccc1)[C@@H](Cc1ccccc1)O2,·,41.4,–,–,–
C/C=C/c1ccc([C@H]2[C@@H](CO)N(C(=O)C3CC3)C23CN(S(=O)(=O)CC)C3)cc1,·,–,·,·,–
COc1cc(/C=N/NC(=O)c2ccc(-c3ccccc3)cc2)cc(OC)c1OC,·,–,–,32.7,·
O=C(C1CCC1)N1C[C@@H]2N[C@H](C1)C2c1ccc(-c2cccc(F)c2)cc1 (stereo partly drawn),·,–,·,·,–
CCOc1ccc(N=c2oc3cc(O)ccc3cc2C(=O)NCC2CCCO2)cc1 (stereo not drawn),–,·,–,–,–
Cn1c(SCC(=O)c2ccc(F)cc2)ncc(C(=O)Nc2ccccc2)c1=O,–,–,·,36.1,–
CCCCCc1cc(=O)oc2c(C(CCN(CC)CC)c3cc(OC)c(OC)c(OC)c3)c(OC)cc(OC)c12 (stereo not drawn),–,–,–,–,57.5
CC(C)c1cn(CC[C@@H]2CC[C@H](NS(=O)(=O)Cc3ccccc3)[C@@H](CO)O2)nn1,–,–,·,·,–
CCOc1ccc(C(=O)/C=C/c2cc(OC)c(OC)c(OC)c2)cc1,–,–,·,–,–
CC=Cc1ccc2n(c1=O)C[C@H]1[C@H](CO)[C@@H](C(=O)NCc3ccc4c(c3)OCO4)[C@@H]2N1C(=O)C1CC1 (mixture of isomers),–,·,·,·,58
CN(c1ccc(C(=O)NCCSCc2ccco2)cc1)S(C)(=O)=O,–,·,–,–,·
CN(C)CC#Cc1ccc([C@@H]2[C@H](CO)N3CCCCN(CC4CC4)C[C@@H]23)cc1,–,–,·,·,58.5
C/C(=N\NC(=O)c1c([N+](=O)[O-])c(C)nn1C)c1ccc(NC(=O)C2CCCC2)cc1,–,–,–,33,–
CCOC(=O)c1cc2c(=O)n3ccccc3nc2n(CCCOC)c1=NC(C)=O,–,–,–,–,·
C[C@@H](NC(=O)C[C@@H]1CC[C@@H](NC(=O)C2CC2)[C@@H](CO)O1)c1ccccc1,–,–,·,·,–
C[C@@H]1CN([C@H](C)CO)C(=O)c2cccc(NC(=O)Nc3ccc(C(F)(F)F)cc3)c2O[C@@H]1CN(C)CC1CCCCC1,–,·,·,·,56.9
C/C(CCc1ccc2c(c1)OCO2)=N\NC(=O)c1ccccc1,·,–,–,–,–
c1ccc(CN2CCC(N3CCC(N4CCCCCC4)CC3)CC2)cc1,–,·,·,–,–
CCC(=O)Nc1ccc2c(c1)C(=O)N(C)[C@@H]1CC[C@@H](CC(=O)NCc3ccccc3)O[C@@H]1CO2,–,–,·,·,–
Cc1cc(C)nc(/N=C(\N)Nc2cccc(OCc3ccccc3)c2)n1,–,–,–,–,–
COc1cc(/C=C/C(=O)c2ccc3c(c2)OCCO3)cc(OC)c1OC,–,–,–,42.1,–
CN(C)CC#Cc1ccc([C@@H]2[C@@H](CO)N3CCCCN(CC4CC4)C[C@@H]23)cc1,–,·,·,·,70.5
COc1ccc(S(=O)(=O)N2C[C@H](O)COC[C@H]3O[C@@H](CC(=O)NCc4ccc(Cl)c(Cl)c4)CC[C@@H]32)cc1,–,–,·,·,–
Cc1cccc(N2CCN(S(=O)(=O)c3cn(C)cn3)CC2)c1C,–,42.5,–,–,–
CCOc1ccccc1N=c1oc2cc(O)ccc2cc1C(=O)NCC1CCCO1 (stereo not drawn),–,·,33,–,–
CCn1c(C)cs/c1=N\S(=O)(=O)c1ccccc1,–,–,–,–,–
CCOC(=O)c1c(N)n(C2CC(C)(C)NC(C)(C)C2)c2nc3ccccc3nc12,83,·,·,–,·
